In ChEMBL document CHEMBL4304798, “Iterative Optimization of the Cyclic Peptide SFTI-1 Yields Potent Inhibitors of Neutrophil Proteinase 3” (ACS Med Chem Lett, 2019):
The source made the active and inactive calls. The rule behind the calls is not given here. Positions of bridges follow the written chain, without caps; N, C: chain ends. Non-standard residues stand in square brackets, D forms with d. Residues, ends and D or L forms follow the SMILES beside them. ξ: configuration not given here. *: point of attachment. ClZ = O=C(OCc1ccccc1Cl)*; ξAbu = CCC(N)C(=O)O

What was measured:
[1] = Stability in human serum at 400 uM measured after 2 hrs by RP-HPLC analysis; assay type: ADME, cell-free
In short: (§1)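 Peptides incubated in human serum at 37 °C and sampled over time. Values are mean ± SEM from three experiments.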

[2] = molecular target: T1, Myeloblastin (Homo sapiens) (UniProt P24158); experiment: Competitive inhibition of purified human proteinase 3 at 160 nM using MeOSuc-AAPV-MCA as substrate by fluorescence based assay
T1 sequence (whole entry): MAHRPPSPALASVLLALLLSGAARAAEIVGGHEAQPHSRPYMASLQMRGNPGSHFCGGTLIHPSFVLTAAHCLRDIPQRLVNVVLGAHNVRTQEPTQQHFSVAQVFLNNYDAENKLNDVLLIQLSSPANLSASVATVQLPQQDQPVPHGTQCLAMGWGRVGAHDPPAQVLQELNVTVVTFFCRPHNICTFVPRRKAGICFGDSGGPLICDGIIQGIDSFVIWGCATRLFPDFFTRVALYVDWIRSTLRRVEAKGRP
In short: (§2)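 Competitive inhibition screen against PR3, with each peptide variant tested at two fixed inhibitor concentrations.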

[3] = molecular target: T1, Myeloblastin (Homo sapiens); experiment: Competitive inhibition of purified human proteinase 3 at 40 nM using MeOSuc-AAPV-MCA as substrate by fluorescence based assay; in short: as §2
Prothrombin = Prothrombin (Homo sapiens, UniProt P00734); experiment: Inhibition of recombinant human alpha thrombin using Boc-VPR-MCA as substrate by fluorescence based assay
Trypsin = Trypsin (Homo sapiens, UniProt P07477+P07478+P35030); experiment: Inhibition of recombinant human trypsin using Boc-VPR-MCA as substrate by fluorescence based assay; assay type: protein assay
Myeloblastin = molecular target: T2, Myeloblastin (Homo sapiens, UniProt P24158); experiment: Inhibition of purified human proteinase 3 using MeOSuc-AAPV-MCA as substrate by fluorescence based assay
T2 sequence (P24158 whole entry): T1 sequence (whole entry)

Neutrophil elastase = molecular target: T3, Neutrophil elastase (Homo sapiens, UniProt P08246); experiment: Inhibition of human neutrophil elastase using MeOSuc-AAPV-MCA as substrate by fluorescence based assay
T3 sequence (P08246 whole entry): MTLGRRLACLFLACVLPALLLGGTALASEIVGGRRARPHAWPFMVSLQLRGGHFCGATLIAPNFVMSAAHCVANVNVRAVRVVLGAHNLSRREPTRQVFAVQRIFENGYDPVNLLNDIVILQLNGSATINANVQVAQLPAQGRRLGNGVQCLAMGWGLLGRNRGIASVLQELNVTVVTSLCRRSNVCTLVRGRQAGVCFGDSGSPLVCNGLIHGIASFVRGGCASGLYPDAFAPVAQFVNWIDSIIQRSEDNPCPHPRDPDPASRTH

Chymase = molecular target: T4, Chymase (Homo sapiens, UniProt P23946); experiment: Inhibition of recombinant human chymase expressed in Pichia pastoris using NleTDY-pNA as substrate by fluorescence based assay
T4 sequence (P23946 whole entry): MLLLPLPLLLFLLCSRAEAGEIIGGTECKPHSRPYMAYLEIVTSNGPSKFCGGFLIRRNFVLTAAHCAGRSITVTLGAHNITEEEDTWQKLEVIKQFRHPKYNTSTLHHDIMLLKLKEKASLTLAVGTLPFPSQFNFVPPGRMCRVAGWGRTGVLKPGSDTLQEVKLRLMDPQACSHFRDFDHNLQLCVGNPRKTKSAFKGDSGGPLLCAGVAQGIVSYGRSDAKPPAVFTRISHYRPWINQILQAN

Cathepsin G = molecular target: T5, Cathepsin G (Homo sapiens, UniProt P08311); experiment: Inhibition of human Cathepsin G using Suc-AAPF-MCA as substrate by fluorescence based assay
T5 sequence (P08311 whole entry): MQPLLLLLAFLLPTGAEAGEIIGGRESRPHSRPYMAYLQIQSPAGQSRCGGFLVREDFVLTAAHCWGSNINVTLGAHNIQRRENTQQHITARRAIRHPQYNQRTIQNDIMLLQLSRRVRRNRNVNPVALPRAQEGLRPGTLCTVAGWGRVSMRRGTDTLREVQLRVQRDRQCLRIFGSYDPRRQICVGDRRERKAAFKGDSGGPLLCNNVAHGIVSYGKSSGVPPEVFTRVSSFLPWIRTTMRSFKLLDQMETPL

Chymotrypsin = Chymotrypsin (Homo sapiens, UniProt Q99895+P17538+P40313+Q6GPI1); experiment: Inhibition of human chymotrypsin using Suc-AAPF-MCA as substrate by fluorescence based assay; assay type: protein assay
[4] = Stability in human serum at 400 uM measured after 24 hrs by RP-HPLC analysis; assay type: ADME, cell-free; conditions: read-out: Stability; in short: as §1
[5] = molecular target: T6, Neutrophil elastase (Homo sapiens) (UniProt P08246); experiment: Inhibition of human neutrophil elastase at 2.5 to 40 nM using MeOSuc-AAPV-MCA as substrate by fluorescence based assay
T6 sequence (whole entry): T3 sequence (P08246 whole entry)

Structure (SMILES)	inhibition activity (active/inactive) [2]	IC50 (Prothrombin)	IC50 (Trypsin)	Ki (Myeloblastin)	Ki (Neutrophil elastase)	IC50 (Chymase)	IC50 (Cathepsin G)	remaining at 24 h, 400 µM [4]	further results
CC[C@H](C)[C@@H]1NC(=O)[C@@H]2CCCN2C(=O)[C@@H]2CCCN2C(=O)[C@H]([C@@H](C)CC)NC(=O)[C@H](CO)NC(=O)[C@H](CCCCN)NC(=O)[C@H]([C@@H](C)O)NC(=O)[C@@H](NC(=O)[C@H](CCCNC(=N)N)NC(=O)CN)CSSC[C@@H](C(=O)N[C@@H](Cc2ccccc2)C(=O)N2CCC[C@H]2C(=O)N[C@@H](CC(=O)O)C(=O)O)NC1=O	–	–	–	–	–	–	–	–	Stability [1]: Unstable
CCC1NC(=O)[C@H](CC(=O)O)NC(=O)[C@@H]2CSSC[C@H](NC(=O)[C@H]([C@@H](C)CC)NC(=O)[C@@H]3CCCN3C(=O)[C@@H]3CCCN3C(=O)[C@H](CC(=O)O)NC(=O)[C@H](CO)NC1=O)C(=O)N[C@@H](CC(N)=O)C(=O)N1CCC[C@H]1C(=O)N[C@@H](CC(N)=O)C(=O)NCC(=O)N[C@@H]([C@@H](C)O)C(=O)N2 (stereo partly drawn) (HELM PEPTIDE1{C.D.[CCC(N[*:1])C(=O)[*:2]].S.D.P.P.I.C.N.P.N.G.T}$PEPTIDE1,PEPTIDE1,1:R3-9:R3|PEPTIDE1,PEPTIDE1,1:R1-14:R2$$$V2.0)	Active	–	–	–	–	–	–	–	–
CCC1NC(=O)[C@H](Cc2ccc(O)cc2)NC(=O)[C@@H]2CSSC[C@H](NC(=O)[C@H]([C@@H](C)CC)NC(=O)[C@@H]3CCCN3C(=O)[C@@H]3CCCN3C(=O)[C@H](Cc3c[nH]c4ccccc34)NC(=O)[C@H](CO)NC1=O)C(=O)N[C@@H](CC(N)=O)C(=O)N1CCC[C@H]1C(=O)N[C@@H](CC(N)=O)C(=O)NCC(=O)N[C@@H]([C@@H](C)O)C(=O)N2 (stereo partly drawn) (HELM PEPTIDE1{C.N.P.N.G.T.C.Y.[CCC(N[*:1])C(=O)[*:2]].S.W.P.P.I}$PEPTIDE1,PEPTIDE1,1:R3-7:R3|PEPTIDE1,PEPTIDE1,1:R1-14:R2$$$V2.0)	–	–	–	–	–	–	–	–	inhibition [3]: Active
CCC1NC(=O)[C@H](Cc2ccc(O)cc2)NC(=O)[C@@H]2CSSC[C@H](NC(=O)[C@H]([C@@H](C)CC)NC(=O)[C@@H]3CCCN3C(=O)[C@@H]3CCCN3C(=O)[C@H](Cc3ccc(O)cc3)NC(=O)[C@H](CO)NC1=O)C(=O)N[C@@H](CC(N)=O)C(=O)N1CCC[C@H]1C(=O)N[C@@H](CC(N)=O)C(=O)NCC(=O)N[C@@H]([C@@H](C)O)C(=O)N2 (stereo partly drawn) (HELM PEPTIDE1{C.N.P.N.G.T.C.Y.[CCC(N[*:1])C(=O)[*:2]].S.Y.P.P.I}$PEPTIDE1,PEPTIDE1,1:R3-7:R3|PEPTIDE1,PEPTIDE1,1:R1-14:R2$$$V2.0)	–	> 10 µM	> 10 µM	0.007 µM	0.0032 µM	> 10 µM	> 10 µM	90 to 95%	inhibition [3]: Active; IC50 (Chymotrypsin): > 10 µM
CCC1NC(=O)[C@H](Cc2ccc(O)cc2)NC(=O)[C@@H]2CSSC[C@H](NC(=O)[C@H]([C@@H](C)CC)NC(=O)[C@@H]3CCCN3C(=O)[C@@H]3CCCN3C(=O)[C@H](Cc3ccc(O)cc3)NC(=O)[C@H](CO)NC1=O)C(=O)N[C@@H](CC(N)=O)C(=O)N1CCC[C@H]1C(=O)N[C@@H](CC(N)=O)C(=O)NCC(=O)N[C@@H](Cc1ccc(-c3ccccc3)cc1)C(=O)N2 (stereo partly drawn) (HELM PEPTIDE1{[O=C([C@H](Cc1ccc(-c2ccccc2)cc1)N[*:1])[*:2]].C.Y.[CCC(N[*:1])C(=O)[*:2]].S.Y.P.P.I.C.N.P.N.G}$PEPTIDE1,PEPTIDE1,2:R3-10:R3|PEPTIDE1,PEPTIDE1,1:R1-14:R2$$$V2.0)	–	> 10 µM	> 10 µM	0.017 µM	0.024 µM	> 10 µM	> 10 µM	90 to 95%	IC50 (Chymotrypsin): > 10 µM; inhibition [5]: Active
CCCC1NC(=O)[C@H](Cc2ccc(O)cc2)NC(=O)[C@@H]2CSSC[C@H](NC(=O)[C@H]([C@@H](C)CC)NC(=O)[C@@H]3CCCN3C(=O)[C@@H]3CCCN3C(=O)[C@H](Cc3ccc(O)cc3)NC(=O)[C@H](CO)NC1=O)C(=O)N[C@@H](CC(N)=O)C(=O)N1CCC[C@H]1C(=O)N[C@@H](CC(N)=O)C(=O)NCC(=O)N[C@@H](Cc1ccc(-c3ccccc3)cc1)C(=O)N2 (stereo partly drawn) (HELM PEPTIDE1{[O=C([C@H](Cc1ccc(-c2ccccc2)cc1)N[*:1])[*:2]].C.Y.[CCCC(N[*:1])C(=O)[*:2]].S.Y.P.P.I.C.N.P.N.G}$PEPTIDE1,PEPTIDE1,2:R3-10:R3|PEPTIDE1,PEPTIDE1,1:R1-14:R2$$$V2.0)	–	> 10 µM	> 10 µM	0.0061 µM	0.016 µM	> 10 µM	> 5 µM	90 to 95%	Ki (Chymotrypsin): 0.463 µM
CCC1NC(=O)[C@H](Cc2ccc(O)cc2)NC(=O)[C@@H]2CSSC[C@H](NC(=O)[C@H]([C@@H](C)CC)NC(=O)[C@@H]3CCCN3C(=O)[C@@H]3CCCN3C(=O)[C@H](Cc3ccc(O)cc3)NC(=O)[C@H](CO)NC1=O)C(=O)N[C@@H](CC(N)=O)C(=O)N1CCC[C@H]1C(=O)N[C@@H](CC(N)=O)C(=O)NCC(=O)N[C@@H](CCCCNC(=O)OCc1ccccc1Cl)C(=O)N2 (stereo partly drawn) (cyclo(CNPNGK(ClZ)CY[ξAbu]SYPPI); disulfide 1-7)	–	–	–	–	–	–	–	–	inhibition [5]: Active

More lines, main results first:

inhibition activity (active/inactive) [2]	Structure (SMILES)	IC50 (Prothrombin)	IC50 (Trypsin)	Ki (Myeloblastin)	Ki (Neutrophil elastase)	IC50 (Chymase)	IC50 (Cathepsin G)	remaining at 24 h, 400 µM [4]	further results
Active	CCC1NC(=O)[C@H](CC(=O)O)NC(=O)[C@@H]2CSSC[C@H](NC(=O)[C@H]([C@@H](C)CC)NC(=O)[C@@H]3CCCN3C(=O)[C@@H]3CCCN3C(=O)[C@H](Cc3ccc(O)cc3)NC(=O)[C@H](CO)NC1=O)C(=O)N[C@@H](CC(N)=O)C(=O)N1CCC[C@H]1C(=O)N[C@@H](CC(N)=O)C(=O)NCC(=O)N[C@@H]([C@@H](C)O)C(=O)N2 (stereo partly drawn) (HELM PEPTIDE1{C.D.[CCC(N[*:1])C(=O)[*:2]].S.Y.P.P.I.C.N.P.N.G.T}$PEPTIDE1,PEPTIDE1,1:R3-9:R3|PEPTIDE1,PEPTIDE1,1:R1-14:R2$$$V2.0)	–	–	–	–	–	–	–	–
Active	CCC1NC(=O)[C@H](Cc2ccc(O)cc2)NC(=O)[C@@H]2CSSC[C@H](NC(=O)[C@H]([C@@H](C)CC)NC(=O)[C@@H]3CCCN3C(=O)[C@@H]3CCCN3C(=O)[C@H](CC(=O)O)NC(=O)[C@H](CO)NC1=O)C(=O)N[C@@H](CC(N)=O)C(=O)N1CCC[C@H]1C(=O)N[C@@H](CC(N)=O)C(=O)NCC(=O)N[C@@H]([C@@H](C)O)C(=O)N2 (stereo partly drawn) (HELM PEPTIDE1{C.N.P.N.G.T.C.Y.[CCC(N[*:1])C(=O)[*:2]].S.D.P.P.I}$PEPTIDE1,PEPTIDE1,1:R3-7:R3|PEPTIDE1,PEPTIDE1,1:R1-14:R2$$$V2.0)	–	–	–	–	–	–	–	–
Active	CCC1NC(=O)[C@H](Cc2ccc(O)cc2)NC(=O)[C@@H]2CSSC[C@H](NC(=O)[C@H]([C@@H](C)CC)NC(=O)[C@@H]3CCCN3C(=O)[C@@H]3CCCN3C(=O)[C@H](CCC(=O)O)NC(=O)[C@H](CO)NC1=O)C(=O)N[C@@H](CC(N)=O)C(=O)N1CCC[C@H]1C(=O)N[C@@H](CC(N)=O)C(=O)NCC(=O)N[C@@H]([C@@H](C)O)C(=O)N2 (stereo partly drawn) (HELM PEPTIDE1{C.N.P.N.G.T.C.Y.[CCC(N[*:1])C(=O)[*:2]].S.E.P.P.I}$PEPTIDE1,PEPTIDE1,1:R3-7:R3|PEPTIDE1,PEPTIDE1,1:R1-14:R2$$$V2.0)	–	–	–	–	–	–	–	–
